Measurements taken from ChEMBL document CHEMBL4130485, “Inhibitors of Yellow Fever Virus replication based on 1,3,5-triphenyl-4,5-dihydropyrazole scaffold: Design, synthesis and antiviral evaluation” (Eur J Med Chem, 2017).

Key:
[1] = Cytotoxicity against golden hamster BHK21 cells assessed as decrease in cell viability after 72 hrs by MTT assay; type: cell-based, Mesocricetus auratus, BHK-21
Method in brief: (§1)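 Uninfected MDBK (6×10^5 cells/mL, 10% horse serum) or BHK (1×10^6 cells/mL, 10% FBS) cells in MEM-Earle with serial compound dilutions at 37 °C, 5% CO2, run in parallel with the antiviral assays. Viability read by MTT after 72 h. CC50 by linear regression; mean of three determinations.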

Yellow fever virus [2] = assay: Antiviral activity against Yellow fever virus 17D vaccine (Stamaril Pasteur J07B01) infected in golden hamster BHK21 cells assessed as protection against virus-induced cytopathic effect after 3 to 4 days by MTT assay; type: functional, organism-based; details: BHK-21
Method in brief: (§2)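 BHK-21 cells (MDBK for BVDV) seeded at 5×10^4 (BHK) or 3×10^4 (MDBK) cells/well and grown overnight to confluence. Infected at m.o.i. 0.01 in maintenance MEM-Earle with 0.5% inactivated FBS. Serial compound dilutions added 2 h later (final 100, 20, 4, 0.8 µM; DMSO ≤0.1%). Viability read by MTT after 3–4 days at 37 °C. EC50 obtained by linear regression against untreated controls; mean of three determinations.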

[3] = Selectivity index, ratio of CC50 for golden hamster BHK21 cells to EC50 for Yellow fever virus 17D; type: toxicity; details: read-out: Ratio CC50/EC50
Method in brief: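 Selectivity index calculated as BHK-21 CC50 divided by YFV EC50, both from MTT assays.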

dengue virus type 2 = assay: Antiviral activity against Dengue virus type 2 clinical isolate infected in golden hamster BHK21 cells assessed as protection against virus-induced cytopathic effect after 3 to 4 days by MTT assay; type: functional, organism-based; details: BHK-21; method in brief: as §2
West Nile virus = assay: Antiviral activity against West Nile virus clinical isolate infected in golden hamster BHK21 cells assessed as protection against virus-induced cytopathic effect after 3 to 4 days by MTT assay; type: functional, organism-based; details: BHK-21; method in brief: as §2
[4] = Cytotoxicity against bovine MDBK cells assessed as decrease in cell viability after 72 hrs by MTT assay; type: cell-based, Bos taurus; details: cattle; method in brief: as §1
[5] = system: Bovine viral diarrhea virus 1; assay: Antiviral activity against Bovine viral diarrhea virus NADL ATCC VR 534 infected in bovine MDBK cells assessed as protection against virus-induced cytopathic effect after 3 to 4 days by MTT assay; type: functional, organism-based, Bovine viral diarrhea virus 1-NADL; details: Bovine viral diarrhea virus isolates and strains, ATCC VR 534, MDBK; method in brief: as §2
[6] = Cytotoxicity against human MT4 cells assessed as decrease in cell viability after 96 hrs by MTT assay; type: cell-based
Method in brief: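 Exponentially growing MT-4 cells seeded at 1×10^5 cells/mL in RPMI-1640 with 10% FBS and incubated with serial compound dilutions at 37 °C, 5% CO2. Viability read by MTT after 96 h. CC50 by linear regression versus untreated controls.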

[7] = system: Human immunodeficiency virus 1; assay: Antiviral activity against HIV1 3B infected in human MT4 cells assessed as protection against virus-induced cytopathic effect after 4 days by MTT assay; type: functional, organism-based; details: Human immunodeficiency virus 1, 3B, MT4, 96 h
Method in brief: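 MT-4 cells (1×10^4/well) in RPMI with serial compound dilutions, infected with 100 CCID50 HIV-1 (m.o.i. 0.01). Viability read by MTT after 4 days at 37 °C. EC50 for 50% protection from cytopathicity obtained by linear regression versus untreated controls; mean of three determinations.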

[8] = system: Mammalian orthoreovirus 1; assay: Antiviral activity against Reovirus 1 infected in golden hamster BHK21 cells assessed as protection against virus-induced cytopathic effect after 3 to 4 days by MTT assay; type: functional, organism-based; details: Mammalian orthoreovirus 1, BHK-21; method in brief: as §2
[9] = Cytotoxicity against African green monkey Vero 76 cells assessed as decrease in cell viability after 48 to 96 hrs by MTT assay; type: cell-based; details: chlorocebus sabaeus
Method in brief: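 Vero 76 cells seeded at 5×10^5 cells/mL in D-MEM with 10% FBS and incubated with serial compound dilutions at 37 °C, 5% CO2. Viability read by MTT after 48–96 h. CC50 by linear regression versus untreated controls.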

[10] = Antiviral activity against Human enterovirus B Faulkner ATCC VR 185 infected in African green monkey Vero 76 cells assessed as protection against virus-induced cytopathic effect after 3 days by crystal violet staining-based plaque reduction assay; type: functional, cell-based; details: Faulkner ATCC VR 185, Vero 76, 72 h
[11] = Selectivity index, ratio of CC50 for African green monkey Vero 76 cells to EC50 for Human coxsackievirus B5 Faulkner; type: toxicity; details: read-out: Ratio CC50/EC50
Method in brief: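 Selectivity index calculated as Vero 76 CC50 (MTT) divided by CVB-5 plaque-reduction EC50.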

Enterovirus C = assay: Antiviral activity against Enterovirus C Sabin […] infected in African green monkey Vero 76 cells assessed as protection against virus-induced cytopathic effect after 2 days by crystal violet staining-based plaque reduction assay; type: functional, organism-based; details: Vero 76, 48 h
Vaccinia virus = assay: Antiviral activity against Vaccinia virus Lister ATCC VR 1549 infected in African green monkey Vero 76 cells assessed as protection against virus-induced cytopathic effect after 3 days by crystal violet staining-based plaque reduction assay; type: functional, organism-based; details: Orthopoxvirus vaccinia, ATCC VR 1549, Vero 76, 72 h
Human alphaherpesvirus 1 = assay: Antiviral activity against Human herpesvirus 1 KOS ATCC VR 1493 infected in African green monkey Vero 76 cells assessed as protection against virus-induced cytopathic effect after 3 days by crystal violet staining-based plaque reduction assay; type: functional, organism-based; details: Human alphaherpesvirus 1, KOS, Vero 76, 72 h
[12] = system: Vesicular stomatitis Indiana virus; assay: Antiviral activity against Vesicular stomatitis virus Indiana ATCC VR 158 infected in African green monkey Vero 76 cells assessed as protection against virus-induced cytopathic effect after 2 days by crystal violet staining-based plaque reduction assay; type: functional, organism-based; details: ATCC VR 158, Vero 76, 48 h
Human orthopneumovirus = assay: Antiviral activity against Human respiratory syncytial virus A2 ATCC VR 1540 infected in African green monkey Vero 76 cells assessed as protection against virus-induced cytopathic effect after 5 days by crystal violet staining-based plaque reduction assay; type: functional, organism-based; details: ATCC VR 1540, Vero 76, 120 h
Yellow fever virus [13] = assay: Potency index, ratio of azauridine EC50 to compound EC50 for Yellow fever virus 17D vaccine (Stamaril Pasteur J07B01); type: functional
[14] = Selectivity index, ratio of CC50 for bovine MDBK cells to EC50 for Bovine viral diarrhea virus NADL ATCC VR 534; type: toxicity; details: cattle, read-out: Ratio CC50/EC50
Method in brief: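 Selectivity index calculated as MDBK CC50 divided by BVDV EC50, both by MTT.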

SMILES	CC50 at 72 h [1] [µM]	EC50 (Yellow fever virus [2]) [nM]	selectivity ratio [3]	EC50 (dengue virus type 2) [µM]	EC50 (West Nile virus) [µM]	CC50 at 72 h [4] [µM]	EC50 [5] [µM]	CC50 at 96 h [6] [µM]	EC50 [7] [µM]	EC50 [8] [µM]	CC50 [9] [µM]	EC50 [10] [µM]	selectivity ratio [11]	EC50 (Enterovirus C) [µM]	EC50 (Vaccinia virus) [µM]	EC50 (Human alphaherpesvirus 1) [µM]	EC50 [12] [µM]	EC50 (Human orthopneumovirus) [µM]	Ratio EC50 (Yellow fever virus [13])	selectivity ratio [14]
NS(=O)(=O)c1ccc(N2N=C(c3ccc(Oc4ccccc4)cc3)CC2c2ccccc2Cl)cc1 (stereo not given)	8 to 9	1800	5	> 9	> 9	5	> 5	40	> 40	> 8	29	10.5	2.8	> 29	> 29	> 29	> 29	> 29	10	
NS(=O)(=O)c1ccc(N2N=C(c3ccc(Oc4ccccc4)cc3)CC2c2cccc(F)c2)cc1 (stereo not given)	10 to 11	1800	5.6	> 10	> 10	12	> 12	25	> 25	> 11	28	4.2	6.7	> 28	> 28	> 28	> 28	> 28	10	
NS(=O)(=O)c1ccc(N2N=C(c3ccc(Oc4ccccc4)cc3)CC2c2ccccc2F)cc1 (stereo not given)	32 to 34	1900	17.9	> 34	> 34	36	> 36	36	> 36	> 32	96	7	13.7	> 96	> 96	> 96	> 96	> 96	10	
NS(=O)(=O)c1ccc(N2N=C(c3ccc(OCc4ccccc4)cc3)CC2c2ccccc2Cl)cc1 (stereo not given)	12	1900	6.3	> 12	> 12	52	7.5	26	> 26	> 12	92	> 92		> 92	> 92	> 92	> 92	> 92	10	6.9
NS(=O)(=O)c1ccc(N2N=C(c3ccc(OCc4ccccc4)cc3)CC2c2cccc(Cl)c2)cc1 (stereo not given)	45 to 47	2000	22.5	> 45	> 45	40	5.5	36	11	> 47	85	> 85		> 85	> 85	> 85	> 85	> 85	10	7.3
Cc1cccc(C2CC(c3ccc(OCc4ccccc4)cc3)=NN2c2ccc(S(N)(=O)=O)cc2)c1 (stereo not given)	8 to 9	1800	5	> 9	> 9	56	12.5	44	> 44	> 8	100	8	12.5	> 100	> 100	> 100	> 100	> 100	10	4.5
